# Values joined by “and” are separate entries in the source; they are usually repeats but may differ in a detail not shown here. Equal entries are not always repeated. “Also recorded” adds a separate entry of the source. Where two headings read alike, the source gives them in different places.
# Assays:
# 3T3 fibroblast cells = test: In vitro 3T3 NRU phototoxicity test; assay type: cell-based
# How it was run: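 This followed OECD 432. 3T3 fibroblasts in 96-well plates were exposed to a concentration range of test compound, up to its solubility limit in HBSS, and viability was read by neutral red uptake.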
# PAMPA = assay type: in vitro ADME
# hERG = hERG (Homo sapiens, UniProt Q12809); test: hERG binding assay
# Chain of hERG (Q12809 whole entry): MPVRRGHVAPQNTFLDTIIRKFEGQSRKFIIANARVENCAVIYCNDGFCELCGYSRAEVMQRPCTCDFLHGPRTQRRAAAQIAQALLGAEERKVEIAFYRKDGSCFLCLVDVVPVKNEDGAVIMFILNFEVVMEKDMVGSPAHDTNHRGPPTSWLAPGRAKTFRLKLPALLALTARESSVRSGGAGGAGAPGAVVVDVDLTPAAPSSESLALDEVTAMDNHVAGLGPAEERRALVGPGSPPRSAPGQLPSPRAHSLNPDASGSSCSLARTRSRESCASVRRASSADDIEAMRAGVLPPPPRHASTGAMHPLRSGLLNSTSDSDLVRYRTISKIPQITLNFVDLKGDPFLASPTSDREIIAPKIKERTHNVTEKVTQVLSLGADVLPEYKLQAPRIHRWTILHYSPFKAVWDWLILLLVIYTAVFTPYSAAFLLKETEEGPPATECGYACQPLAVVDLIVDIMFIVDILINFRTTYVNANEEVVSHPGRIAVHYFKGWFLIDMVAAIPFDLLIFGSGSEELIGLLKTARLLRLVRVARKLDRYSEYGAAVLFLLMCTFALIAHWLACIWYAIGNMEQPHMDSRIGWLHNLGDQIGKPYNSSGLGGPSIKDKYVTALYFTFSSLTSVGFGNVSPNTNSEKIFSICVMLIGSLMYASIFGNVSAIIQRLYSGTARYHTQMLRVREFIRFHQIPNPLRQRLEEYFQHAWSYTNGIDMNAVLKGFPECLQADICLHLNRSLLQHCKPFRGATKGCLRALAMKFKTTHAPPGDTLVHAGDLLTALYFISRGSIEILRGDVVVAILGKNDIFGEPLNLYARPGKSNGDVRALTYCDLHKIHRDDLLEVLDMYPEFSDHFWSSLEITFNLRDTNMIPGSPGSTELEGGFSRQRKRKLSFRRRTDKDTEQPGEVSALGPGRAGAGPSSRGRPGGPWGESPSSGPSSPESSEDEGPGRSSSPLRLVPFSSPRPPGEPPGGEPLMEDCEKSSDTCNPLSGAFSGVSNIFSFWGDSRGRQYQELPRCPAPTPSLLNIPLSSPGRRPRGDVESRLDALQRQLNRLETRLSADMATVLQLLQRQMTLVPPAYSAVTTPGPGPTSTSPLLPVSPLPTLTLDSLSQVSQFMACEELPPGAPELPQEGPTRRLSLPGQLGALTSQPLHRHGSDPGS
# How it was run: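 Binding was measured in hERG-expressing HEK293 cells. Concentration-response curves were typically 6-point, spanning 0.37 to 30.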
# Plasma stability [1] = assay type: in vitro ADME; details: human
# How it was run: (§1)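 Test compound was added to plasma and incubated at 37 °C in a shaking water bath, with samples taken at sequential timepoints. Samples were quenched with ice-cold acetonitrile and analysed by LC-MS/MS, and half-life was calculated from the depletion rate.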
# CYP3A4 = CYP3A4 (Homo sapiens, UniProt P08684); test: CYP450 reversible inhibition; assay type: in vitro ADME
# Chain of CYP3A4 (P08684 whole entry): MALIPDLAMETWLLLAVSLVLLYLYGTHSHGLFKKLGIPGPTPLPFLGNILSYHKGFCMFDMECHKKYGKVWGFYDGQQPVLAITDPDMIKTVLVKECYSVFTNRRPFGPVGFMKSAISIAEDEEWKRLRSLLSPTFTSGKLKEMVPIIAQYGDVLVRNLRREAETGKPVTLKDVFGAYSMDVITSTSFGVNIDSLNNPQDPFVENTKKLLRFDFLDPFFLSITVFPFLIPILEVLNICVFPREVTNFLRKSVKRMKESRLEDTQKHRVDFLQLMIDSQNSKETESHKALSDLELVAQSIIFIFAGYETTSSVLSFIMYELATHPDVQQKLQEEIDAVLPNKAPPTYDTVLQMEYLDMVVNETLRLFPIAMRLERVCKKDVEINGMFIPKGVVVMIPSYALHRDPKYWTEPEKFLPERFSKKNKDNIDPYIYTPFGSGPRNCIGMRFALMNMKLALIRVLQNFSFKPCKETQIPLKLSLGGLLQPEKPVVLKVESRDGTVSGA
# CpPI(4)K::Y705A:Y907A = test: PI; assay type: biochemical, C. parvum
# How it was run: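 Enzyme was pre-incubated with compound for 5 min at room temperature. The reaction was started with substrate mix at twice final strength (PI, ATP, Tris-HCl pH 7.5, DTT, 0.05% Triton X-100, MnCl2) and run 50 min at room temperature. ADP was measured by ADP-Glo luminescence. IC50s came from in-plate duplicate 10-point 3-fold dilutions, with DMSO and reference-inhibitor controls. The C. parvum enzymes (wild type and mutants) were full-length proteins expressed from baculovirus in Sf21 cells.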
# C. hominis = test: Cytopathic effect; assay type: cell-based, Cryptosporidium hominis; details: read-out: Ch CPE EC50, HCT-8, 48 h
# How it was run: (§2)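 HCT-8 cells were grown at 37 °C, 5% CO2 in RPMI-1640 with 10% heat-inactivated FBS. Oocysts were excysted in 10 mM HCl/HBSS for 10 min at 37 °C, then in 2 mM sodium taurocholate in L-15/UltraCULTURE medium for 5 min. Infected cells were seeded onto pre-spotted compound (10-point, 3-fold dilution; DMSO and reference-inhibitor controls) and incubated 48 h. Cells were then lysed for a viability read-out, and concentration-response curves were fitted.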
# Plasma protein binding [2] = assay type: in vitro ADME; details: human
# rat reticulocytes = test: In vivo rat peripheral blood micronucleus assay
# How it was run: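 Peripheral blood was taken on days 3 and 15, in randomized order, from animals in the 2-week rat toxicology study. Micronucleated reticulocytes were counted by flow cytometry.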
# P-glycoprotein (MDR1) = test: MDCK MDR1 permeability and efflux; assay type: in vitro ADME; details: dog
# [3] = Hepatocytes metabolic stability; assay type: in vitro ADME; details: human
# How it was run: (§3)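 Test compound was incubated with liver microsomes or hepatocytes of each species, and parent depletion was quantified by LC-MS/MS. From this, in vitro half-life and intrinsic clearance were derived, along with predicted metabolic clearance and hepatic extraction ratio.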
# [4] = Liver microsomes metabolic stability; assay type: in vitro ADME; details: dog
# How it was run: as §3
# C. parvum [5] = test: Cytopathic effect; assay type: cell-based, Cryptosporidium parvum; details: for EC50: read-out: Cp CPE EC50, C. parvum, HCT-8, 48 h
# How it was run: as §2
# Plasma stability [6] = assay type: in vitro ADME; details: rat
# How it was run: as §1
# [7] = Systemic exposure in the mouse efficacy studies; assay type: in vivo
# CYP2D6 = CYP2D6 (Homo sapiens, UniProt P10635); test: CYP450 reversible inhibition; assay type: in vitro ADME
# Chain of CYP2D6 (P10635 whole entry): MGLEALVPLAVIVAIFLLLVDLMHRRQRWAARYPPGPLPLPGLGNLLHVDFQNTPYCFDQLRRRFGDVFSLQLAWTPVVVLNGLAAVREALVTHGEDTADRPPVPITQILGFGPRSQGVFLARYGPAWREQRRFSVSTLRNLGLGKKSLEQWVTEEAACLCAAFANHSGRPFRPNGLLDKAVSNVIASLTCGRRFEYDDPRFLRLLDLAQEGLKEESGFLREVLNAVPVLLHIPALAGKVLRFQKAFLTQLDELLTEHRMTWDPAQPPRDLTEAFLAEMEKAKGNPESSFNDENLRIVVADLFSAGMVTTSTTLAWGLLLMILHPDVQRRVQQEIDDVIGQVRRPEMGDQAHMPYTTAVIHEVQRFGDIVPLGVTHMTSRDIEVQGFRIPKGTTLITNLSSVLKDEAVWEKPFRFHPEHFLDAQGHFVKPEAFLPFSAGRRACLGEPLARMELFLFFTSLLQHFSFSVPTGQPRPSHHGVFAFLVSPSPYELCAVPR
# [8] = Hepatocytes metabolic stability; assay type: in vitro ADME; details: mouse; for half-life / hepatocyte CLint: hepatocytes
# How it was run: as §3
# [9] = MDCK Low Efflux permeability; assay type: in vitro ADME; details: dog
# [10] = Hepatocytes metabolic stability; assay type: in vitro ADME; details: dog
# How it was run: as §3
# HepG2 = test: Cytotoxicity assay; assay type: cell-based, human
# [11] = tested on: Salmonella typhimurium strains TA98 and TA100; test: Mini-Ames
# How it was run: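 Histidine-auxotrophic S. typhimurium TA98 and TA100 were exposed to test compound with and without rat liver S9.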
# HsPI(4)K = HsPI(4)K (Homo sapiens, UniProt Q9UBF8); test: PI; assay type: biochemical; details: for IC50: HsPI(4)K IC50, 3 μM ATP
# Chain of HsPI(4)K (Q9UBF8 523-816 limits assumed): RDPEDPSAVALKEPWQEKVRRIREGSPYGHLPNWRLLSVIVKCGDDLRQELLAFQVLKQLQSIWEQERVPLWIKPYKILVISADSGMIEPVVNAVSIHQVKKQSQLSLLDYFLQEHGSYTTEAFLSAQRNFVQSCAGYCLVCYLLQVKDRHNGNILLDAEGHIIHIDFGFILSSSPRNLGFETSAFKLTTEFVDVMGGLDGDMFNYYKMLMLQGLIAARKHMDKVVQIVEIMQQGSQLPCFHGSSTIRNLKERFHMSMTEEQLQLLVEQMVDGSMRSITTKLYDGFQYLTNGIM
# C. parvum [12] = test: Mouse efficacy study; assay type: in vivo, C57BL/6 IFN-γ-knockout mice; details: for log reduction in faecal oocyst shedding / log reduction in oocyst shedding: IFN-γ KO mouse, 5 days; for log reduction in faecal oocyst shedding: 10 mg kg^−1 oral
# CYP2C9 = CYP2C9 (Homo sapiens, UniProt P11712); test: CYP450 reversible inhibition; assay type: in vitro ADME
# Chain of CYP2C9 (P11712 whole entry): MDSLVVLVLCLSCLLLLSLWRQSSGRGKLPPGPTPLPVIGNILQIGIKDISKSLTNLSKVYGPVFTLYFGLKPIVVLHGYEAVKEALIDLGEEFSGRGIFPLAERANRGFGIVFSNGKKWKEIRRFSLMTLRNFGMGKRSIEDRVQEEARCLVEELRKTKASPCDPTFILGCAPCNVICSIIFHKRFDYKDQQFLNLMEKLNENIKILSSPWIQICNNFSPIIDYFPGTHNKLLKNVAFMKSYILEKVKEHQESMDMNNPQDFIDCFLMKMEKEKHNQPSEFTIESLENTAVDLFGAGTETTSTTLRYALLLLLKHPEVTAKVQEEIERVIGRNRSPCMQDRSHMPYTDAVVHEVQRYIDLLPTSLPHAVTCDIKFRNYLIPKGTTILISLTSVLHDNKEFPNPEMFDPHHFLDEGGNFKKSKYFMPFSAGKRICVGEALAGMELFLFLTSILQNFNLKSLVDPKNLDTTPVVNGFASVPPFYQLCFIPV
# [13] = Stability in intestinal S9 fraction; assay type: in vitro ADME; details: mouse
# How it was run: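 Test compound added to intestinal S9 fraction of each species to start the reaction. Incubated in a shaking water bath at 37 °C, with samples taken at sequential timepoints. Samples quenched with ice-cold acetonitrile and analysed by LC-MS/MS. Half-life calculated from the rate of parent compound depletion.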
# Plasma protein binding [14] = assay type: in vitro ADME; details: dog
# Plasma stability [15] = assay type: in vitro ADME; details: mouse
# How it was run: as §1
# [16] = tested on: human peripheral blood lymphocytes; test: In vitro human lymphocyte; assay type: cell-based; details: EDI048: near cytotoxic concentrations
# How it was run: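 Lymphocytes came from pooled blood of two donors. The assay was run under GLP and OECD guidelines, and micronuclei were scored on slides by fluorescence microscopy.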
# [17] = Liver microsomes metabolic stability; assay type: in vitro ADME; details: mouse
# How it was run: as §3
# [18] = High-throughput equilibrium solubility; assay type: physicochemical; details: thermodynamic from solid
# How it was run: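 Equilibrium solubility was measured by a miniaturized shake-flask method with HPLC quantification.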
compound,measurement,setting,value
"CN(C(=O)c1ccn2ncc(-c3ccc(C(N)=O)cc3)c2c1)c1ccc(C#N)cn1 [KDU731, 3–(4-carbamoylphenyl)-N-(5-cyanopyridin-2-yl)-N-methylpyrazolo [1,5-a]pyridine-5-carboxamide, reference compound]",Phototoxicity,3T3 fibroblast cells,Negative
same,Phototoxicity PIF value,3T3 fibroblast cells,3.1
same,PAMPA (% calc fraction absorbed),PAMPA,34.7%
same,IC50,hERG,> 30 µM
same,half-life,Plasma stability [1],> 120 min
same,IC50,CYP3A4,> 50 µM
same,loss of potency against CpPI(4)K::Y705A:Y907A mutant compared with wild-type,CpPI(4)K::Y705A:Y907A,35–200 ×
same,EC50,C. hominis; C. hominis,0.13 µM
same,% Plasma protein binding,Plasma protein binding [2],79.1%
same,In vivo rat reticulocytes MN induction,rat reticulocytes,induce micronuclei; also recorded: Positive
same,Papp A→B,P-glycoprotein (MDR1); MDCK-MDR1,1.95 ×10⁻⁶ cm/s
same,Papp B→A,P-glycoprotein (MDR1); MDCK-MDR1,15.5 ×10⁻⁶ cm/s
same,efflux ratio,P-glycoprotein (MDR1); MDCK-MDR1,7.93
same,Hepatocytes ER,[3],60%
same,Hepatocytes clearance,[3],12 μl/min/million cells
same,half-life,[3]; hepatocytes,57.9 min
same,Microsomal ER,[4],67%
same,microsomal CLint,[4],36 µL/min/mg
same,EC90,"C. parvum [5]; Cryptosporidium parvum, HCT-8, read-out: approximate C. parvum CPE assay EC90",~0.5 µM
same,EC50,C. parvum [5],0.1 µM
same,half-life,Plasma stability [6],> 120 min
same,AUC (time 0 to last timepoint),"[7]; mouse efficacy study, 10 mg kg^−1 oral","2,982 nM h"
same,IC50,CYP2D6,> 50 µM
same,Hepatocytes ER,[8],18%
same,half-life,[8],> 175 min
same,hepatocyte CLint,[8],< 4 µL/min/1e6 cells
same,Papp A→B,[9],12.1 ×10⁻⁶ cm/s
same,Hepatocytes ER,[10],10%
same,SI (selectivity index) HepG2 CC50 / C. parvum EC50 ratio,HepG2,> 100
same,Mini-AMES,[11],Negative
same,IC50,HsPI(4)K,1.93 ± 1.08 µM
same,log reduction in faecal oocyst shedding,C. parvum [12],~ 3 log
same,effect of intravenous injection on parasite load,"C. parvum [12]; i.v. 1 mg kg^−1, exposure similar to oral",negligible effects on the parasite load
same,IC50,CYP2C9,> 4.8 µM
same,half-life,[13],> 240 min
same,% Plasma protein binding,Plasma protein binding [14],70.8%
same,half-life,Plasma stability [15],85.2 min
same,In vitro Human lymphocyte MN induction,[16],induce micronuclei; also recorded: Positive
same,Microsomal ER,[17],48%
same,microsomal CLint,[17],50 µL/min/mg
same,solubility,[18]; FaSSIF,48 µM
same,solubility,"[18]; pH 6.8, aqueous buffer",19 µM
"CNC(=O)c1ccc(-c2cnn3ccc(C(=O)N(C)c4ccc(Cl)c(C(=O)OC)c4)cc23)cc1 [EDI048, methyl 2-chloro-5-(N-methyl-3-(4-(methylcarbamoyl)phenyl)pyrazolo[1,5-a]pyridine-5-carboxamido)benzoate]",Phototoxicity,3T3 fibroblast cells,Negative
same,Phototoxicity PIF value,3T3 fibroblast cells,1.8
same,PAMPA (% calc fraction absorbed),PAMPA,97%
same,IC50,hERG,> 30 µM
same,Plasma T1/2,Plasma stability [1],> 120 min
same,half-life,"Plasma stability [1]; Plasma T1/2, human plasma",> 240 min
same,IC50,CYP3A4,10.5 µM
same,loss of potency against CpPI(4)K::Y705A:Y907A mutant compared with wild-type,CpPI(4)K::Y705A:Y907A,35–200 ×
same,EC50,C. hominis; Cryptosporidium hominis,0.05 ± 0.001 µM
same,fraction unbound,Plasma protein binding [2]; plasma,0.045
same,In vivo rat reticulocytes MN induction,rat reticulocytes,Negative
same,Papp A→B,P-glycoprotein (MDR1); MDCK-MDR1,7.92 ×10⁻⁶ cm/s
same,efflux ratio,P-glycoprotein (MDR1); MDCK-MDR1,1.62
same,Papp B→A,"P-glycoprotein (MDR1); MDCK-MDR1, Permeability B–A, MDCK MDR1, basolateral to apical",12.9 ×10⁻⁶ cm/s
same,half-life,[3]; hepatocytes,< 3 min
same,hepatocyte CLint,[3]; hepatocytes,> 231 µL/min/1e6 cells
same,Microsomal ER,[4],94%
same,microsomal CLint,[4]; liver microsomes,271 µL/min/mg
same,EC50,C. parvum [5],0.05 µM
same,half-life,Plasma stability [6],11.6 min
same,systemic exposure,"[7]; mouse, oral 1 and 3 mg kg^−1",no detectable EDI048 systemic exposure
same,IC50,CYP2D6,> 25 µM
same,Hepatocytes ER,[8],93%
same,half-life,[8],2.8 min
same,hepatocyte CLint,[8],> 250 µL/min/1e6 cells
same,Papp A→B,[9],9.71 ×10⁻⁶ cm/s
same,Hepatocytes ER,[10],83%
same,hepatocyte CLint,[10]; hepatocytes,28.5 µL/min/1e6 cells
same,SI (selectivity index) HepG2 CC50 / C. parvum EC50 ratio,HepG2,> 100
same,selectivity ratio at 96 h,"HepG2; human, HepG2 cells (ATCC CRL-10741)",> 500
same,CC50,"HepG2; read-out: HepG2 CC50, 96 h",28.1 µM
same,Mini-AMES,[11],Negative
same,selectivity for Cryptosporidium PI(4)K over HsPI(4)K,HsPI(4)K,> 300 fold and 300 fold
same,IC50,HsPI(4)K,1.03 ± 0.47 µM
same,log reduction in oocyst shedding,C. parvum [12]; 1 mg kg^−1 oral once daily,0.3 log
same,log reduction in oocyst shedding,C. parvum [12]; 3 mg kg^−1 oral once daily,1.1 log
same,log reduction in faecal oocyst shedding,C. parvum [12],> 3 log and 3.1 log
same,IC50,CYP2C9,2.51 µM
same,half-life,[13],45 min
same,fraction unbound,Plasma protein binding [14]; plasma,0.061
same,half-life,"Plasma stability [15]; Plasma T1/2, mouse plasma",15.3 min
same,half-life,"Plasma stability [15]; Plasma T1/2, rodent plasma",12 to 15 min
same,In vitro Human lymphocyte MN induction,[16],Positive^d
same,Microsomal ER,[17],93%
same,microsomal CLint,[17]; liver microsomes,> 700 µL/min/mg
same,solubility,"[18]; FaSSIF, Solubility FaSSIF",198 µM
same,solubility,"[18]; pH 6.8, aqueous buffer, Solubility pH 6.8, pH 6.8",54 µM

# — paper PMC11522000 (Nature Microbiology, 2024)
